Converted amounts (≈) assume the structure as drawn.

The test system of the first series is MDA-MB-231. In words: Cytotoxicity against human MDA-MB-231 cells after 24 hrs by MTT assay. The series is classed as functional. To be noted: MDA-MB-231, 24 h, read-out: ID50 (the source's name). In outline:
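MDA-MB-231 cells (ATCC) were cultured in Leibovitz's L-15 with 10% FCS. Cells were seeded at 4 or 8×10^3/well and attached overnight at 37 °C. Compounds dissolved in methanol and diluted in medium were added for 24 h in duplicate, with a methanol blank. MTT (5 mg/mL stock) was added for 4 h, formazan taken up in DMSO, and A550 recorded.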
In general terms: Tetrazolium assays rely on reduction of a dye to a coloured formazan, in cell work by metabolically active cells.
On to `CC(=O)O[C@H]1C[C@@H](C)C(C=O)=C2[C@@H]1C(C)(C)C[C@]2(C)C=O` [BOTRYENEDIAL], for which the IC50 came to 10 mg/L (≈ 34.2 µM).
Same read-out and setting: as for `CC(=O)O[C@H]1C[C@@H](C)[C@H](C(=O)O)[C@@]2(O)[C@@H]1C(C)(C)C[C@]2(C)C=O`, the figure is more than 10 mg/L; as for `C[C@@H]1C[C@H](O)[C@H]2C(C)(C)C[C@]3(C)COC[C@@H]1[C@@]23O`, more than 10 mg/L.
Still for that read-out and setting: under `COC(=O)[C@@]1(C)CC(C)(C)[C@H]2C1=C(C=O)[C@H](C)C[C@@H]2O` [METHYL BOTRYENALOATE] stands more than 10 mg/L.
With `CC(=O)O[C@H]1C[C@@H](C)[C@H](C(=O)O)[C@@]2(O)[C@@H]1C(C)(C)C[C@]2(C)C(=O)O` [BOTRYDIOIC ACID], the IC50 was more than 10 mg/L.
On the same count and under the same terms, under `CC(=O)O[C@H]1C[C@@H](C)[C@@H](C=O)[C@@]2(O)[C@@H]1C(C)(C)C[C@]2(C)C=O` stands 1 mg/L (≈ 3.22 µM).

Tested on in a further series: not listed separately
In words: Cytotoxicity against human IMR90 cells after 24 hrs by MTT assay. The series is classed as cell-based, IMR-90. Particulars: read-out: ID50. In outline: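 IMR-90 embryonic fibroblasts (ATCC) were grown in DMEM with 10% FCS and 1% glutamine at 37 °C, 5% CO2. Cells were plated at 4 or 8×10^3/well and attached overnight. They were treated 24 h, in duplicate, with compounds from methanol stocks diluted in medium, with a methanol blank. MTT (5 mg/mL stock) was added for 4 h, formazan dissolved in DMSO, and read at 550 nm.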
As for `CC(=O)O[C@H]1C[C@@H](C)C(C=O)=C2[C@@H]1C(C)(C)C[C@]2(C)C=O` [BOTRYENEDIAL], the CC50 at 24 h is more than 10 mg/L.
Same read-out and setting: under `CC(=O)O[C@H]1C[C@@H](C)[C@H](C(=O)O)[C@@]2(O)[C@@H]1C(C)(C)C[C@]2(C)C=O` stands more than 10 mg/L; under `C[C@@H]1C[C@H](O)[C@H]2C(C)(C)C[C@]3(C)COC[C@@H]1[C@@]23O`, more than 10 mg/L; under `COC(=O)[C@@]1(C)CC(C)(C)[C@H]2C1=C(C=O)[C@H](C)C[C@@H]2O` [METHYL BOTRYENALOATE], more than 10 mg/L.
Consider `CC(=O)O[C@H]1C[C@@H](C)[C@H](C(=O)O)[C@@]2(O)[C@@H]1C(C)(C)C[C@]2(C)C(=O)O` [BOTRYDIOIC ACID], for which the CC50 at 24 h was more than 10 mg/L.
Consider `CC(=O)O[C@H]1C[C@@H](C)[C@@H](C=O)[C@@]2(O)[C@@H]1C(C)(C)C[C@]2(C)C=O`, for which the CC50 at 24 h stood at 10 mg/L (≈ 32.2 µM).

Tested on in another series: not listed separately
In words: Cytotoxicity against human U87MG cells after 24 hrs by MTT assay. The series is classed as functional, U-87MG ATCC. Particulars: U-87 MG, read-out: ID50 (the source's name). In outline: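 U87-MG glioblastoma cells (ATCC) were grown in MEM with 10% FCS, 1% sodium pyruvate and 1% nonessential amino acids. Cells were seeded at 4 or 8×10^3/well and adhered overnight at 37 °C. They were exposed 24 h, in duplicate, to methanol-dissolved compounds diluted in medium, with a methanol blank. MTT (5 mg/mL stock) was added for 4 h, formazan dissolved in DMSO, and absorbance read at 550 nm.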
In the case of `CC(=O)O[C@H]1C[C@@H](C)C(C=O)=C2[C@@H]1C(C)(C)C[C@]2(C)C=O` [BOTRYENEDIAL], the IC50 is 10 mg/L (≈ 34.2 µM).
Still for that read-out and setting: under `CC(=O)O[C@H]1C[C@@H](C)[C@H](C(=O)O)[C@@]2(O)[C@@H]1C(C)(C)C[C@]2(C)C=O` stands more than 10 mg/L.
On to `C[C@@H]1C[C@H](O)[C@H]2C(C)(C)C[C@]3(C)COC[C@@H]1[C@@]23O`, for which the IC50 was more than 10 mg/L.
Turning to `COC(=O)[C@@]1(C)CC(C)(C)[C@H]2C1=C(C=O)[C@H](C)C[C@@H]2O` [METHYL BOTRYENALOATE], the IC50 is more than 10 mg/L.
For `CC(=O)O[C@H]1C[C@@H](C)[C@H](C(=O)O)[C@@]2(O)[C@@H]1C(C)(C)C[C@]2(C)C(=O)O` [BOTRYDIOIC ACID], the IC50 is more than 10 mg/L.
Same read-out and setting: under `CC(=O)O[C@H]1C[C@@H](C)[C@@H](C=O)[C@@]2(O)[C@@H]1C(C)(C)C[C@]2(C)C=O` stands 5 mg/L (≈ 16.1 µM).

Tested on in a further series: not listed separately
In words: Cytotoxicity against HUVEC after 24 hrs by MTT assay. The series is classed as cell-based. To be noted: human, read-out: ID50. The gist of the method: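 Primary HUVEC from newborns, grown in DMEM/medium 199 with 20% FCS, 10 mM HEPES, heparin and ECGS at 37 °C, 5% CO2. Cells were seeded at 4 or 8×10^3/well and attached overnight. Compounds were added from methanol solutions diluted in medium, with a methanol blank, for 24 h in duplicate. MTT (5 mg/mL stock) was added for 4 h, formazan dissolved in DMSO, and A550 read.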
In the case of `CC(=O)O[C@H]1C[C@@H](C)C(C=O)=C2[C@@H]1C(C)(C)C[C@]2(C)C=O` [BOTRYENEDIAL], the CC50 at 24 h was 10 mg/L (≈ 34.2 µM).
`CC(=O)O[C@H]1C[C@@H](C)[C@H](C(=O)O)[C@@]2(O)[C@@H]1C(C)(C)C[C@]2(C)C=O`: the CC50 at 24 h was more than 10 mg/L.
Regarding `C[C@@H]1C[C@H](O)[C@H]2C(C)(C)C[C@]3(C)COC[C@@H]1[C@@]23O`, the CC50 at 24 h was more than 10 mg/L.
On to `COC(=O)[C@@]1(C)CC(C)(C)[C@H]2C1=C(C=O)[C@H](C)C[C@@H]2O` [METHYL BOTRYENALOATE], for which the CC50 at 24 h is more than 10 mg/L.
`CC(=O)O[C@H]1C[C@@H](C)[C@H](C(=O)O)[C@@]2(O)[C@@H]1C(C)(C)C[C@]2(C)C(=O)O` [BOTRYDIOIC ACID]: the CC50 at 24 h is more than 10 mg/L.
For `CC(=O)O[C@H]1C[C@@H](C)[C@@H](C=O)[C@@]2(O)[C@@H]1C(C)(C)C[C@]2(C)C=O`, the CC50 at 24 h was 10 mg/L (≈ 32.2 µM).

Tested on in a further series: not listed separately
In words: Cytotoxicity against human Hs 578T cells after 24 hrs by MTT assay. The series is classed as functional. Particulars: read-out: ID50 (the source's name). The gist of the method: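 Hs578T cells (ATCC) were maintained in DMEM with 10% FCS, 1% glutamine and 10 μg/mL insulin. Cells were seeded at 4 or 8×10^3/well and allowed to adhere overnight at 37 °C. They were exposed 24 h, in duplicate, to compounds in methanol diluted with medium, with a methanol blank. MTT (5 mg/mL stock) was added for 4 h, formazan dissolved in DMSO, and A550 measured.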
Regarding `CC(=O)O[C@H]1C[C@@H](C)C(C=O)=C2[C@@H]1C(C)(C)C[C@]2(C)C=O` [BOTRYENEDIAL], the IC50 stood at 10 mg/L (≈ 34.2 µM).
Take `CC(=O)O[C@H]1C[C@@H](C)[C@H](C(=O)O)[C@@]2(O)[C@@H]1C(C)(C)C[C@]2(C)C=O`: the IC50 is more than 10 mg/L.
As for `C[C@@H]1C[C@H](O)[C@H]2C(C)(C)C[C@]3(C)COC[C@@H]1[C@@]23O`, the IC50 was more than 10 mg/L.
Same read-out and setting: as for `COC(=O)[C@@]1(C)CC(C)(C)[C@H]2C1=C(C=O)[C@H](C)C[C@@H]2O` [METHYL BOTRYENALOATE], the figure is more than 10 mg/L.
Regarding `CC(=O)O[C@H]1C[C@@H](C)[C@H](C(=O)O)[C@@]2(O)[C@@H]1C(C)(C)C[C@]2(C)C(=O)O` [BOTRYDIOIC ACID], the IC50 is more than 10 mg/L.
On to `CC(=O)O[C@H]1C[C@@H](C)[C@@H](C=O)[C@@]2(O)[C@@H]1C(C)(C)C[C@]2(C)C=O`, for which the IC50 came to 5 mg/L (≈ 16.1 µM).

Another series concerns HT-1080. In words: Cytotoxicity against human HT1080 cells after 24 hrs by MTT assay. The series is classed as functional. To be noted: HT-1080, 24 h, read-out: ID50 (the source's name). The gist of the method: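 HT-1080 cells (ATCC) were kept in DMEM with 10% FCS, 1% glutamine and 1% vitamins at 37 °C, 5% CO2. Cells were seeded at 4 or 8×10^3/well and attached overnight, then exposed for 24 h in duplicate to methanol-dissolved compounds diluted in medium, with a methanol blank. MTT (5 mg/mL stock) was given for 4 h, formazan solubilized in DMSO, and absorbance read at 550 nm.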
For the compound `CC(=O)O[C@H]1C[C@@H](C)C(C=O)=C2[C@@H]1C(C)(C)C[C@]2(C)C=O` [BOTRYENEDIAL], the IC50 was found to be 10 mg/L (≈ 34.2 µM).
Consider `CC(=O)O[C@H]1C[C@@H](C)[C@H](C(=O)O)[C@@]2(O)[C@@H]1C(C)(C)C[C@]2(C)C=O`, for which the IC50 was more than 10 mg/L.
With `C[C@@H]1C[C@H](O)[C@H]2C(C)(C)C[C@]3(C)COC[C@@H]1[C@@]23O`, the IC50 is more than 10 mg/L.
For `COC(=O)[C@@]1(C)CC(C)(C)[C@H]2C1=C(C=O)[C@H](C)C[C@@H]2O` [METHYL BOTRYENALOATE], the IC50 was more than 10 mg/L.
Still for that read-out and setting: under `CC(=O)O[C@H]1C[C@@H](C)[C@H](C(=O)O)[C@@]2(O)[C@@H]1C(C)(C)C[C@]2(C)C(=O)O` [BOTRYDIOIC ACID] stands more than 10 mg/L; under `CC(=O)O[C@H]1C[C@@H](C)[C@@H](C=O)[C@@]2(O)[C@@H]1C(C)(C)C[C@]2(C)C=O`, 10 mg/L (≈ 32.2 µM).
